Reference: ChEMBL document CHEMBL4396951, “Optimization and anti-inflammatory evaluation of methyl gallate derivatives as a myeloid differentiation protein 2 inhibitor” (Bioorg Med Chem, 2019)
The source made the active and inactive calls. The calls are words filed in the database; no cut-off is given here.

Key:
[1] = test system: Peritoneal macrophage; experiment: Antiinflammatory activity in C57BL/6 mouse primary peritoneal macrophages assessed as inhibition of LPS-induced IL-6 production at 10 uM preincubated for 30 mins followed by LPS stimulation and measured after 24 hrs by sandwich ELISA; type: functional, cell-based
Outline: (§1)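 Thioglycollate-elicited mouse peritoneal macrophages in RPMI-1640/10% FBS. Compound pretreatment for 30 min (10 μM for single-point screening, graded concentrations for dose-response), then 0.5 μg/mL LPS for 24 h. TNF-α and IL-6 in culture medium measured by sandwich ELISA and normalized to total protein in cell lysates; n = 3.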

[2] = test system: Peritoneal macrophage; experiment: Antiinflammatory activity in C57BL/6 mouse primary peritoneal macrophages assessed as inhibition of LPS-induced TNFalpha production at 10 uM preincubated for 30 mins followed by LPS stimulation and measured after 24 hrs by sandwich ELISA; type: functional, cell-based; outline: as §1
[3] = test system: Peritoneal macrophage; experiment: Antiinflammatory activity in C57BL/6 mouse primary peritoneal macrophages assessed as inhibition of LPS-induced IL-6 production preincubated for 30 mins followed by LPS stimulation and measured after 24 hrs by sandwich ELISA; type: functional, cell-based; outline: as §1
[4] = test system: Peritoneal macrophage; experiment: Antiinflammatory activity in C57BL/6 mouse primary peritoneal macrophages assessed as inhibition of LPS-induced TNFalpha production preincubated for 30 mins followed by LPS stimulation and measured after 24 hrs by sandwich ELISA; type: functional, cell-based; outline: as §1
[5] = test system: Peritoneal macrophage; experiment: Antiinflammatory activity in C57BL/6 mouse primary peritoneal macrophages assessed as inhibition of LPS-induced TNFalpha production at 10 uM preincubated for 30 mins followed by LPS stimulation and measured after 24 hrs by sandwich ELISA relative to control; type: functional; conditions: C57BL/6, Peritoneal macrophage; outline: as §1
[6] = test system: Peritoneal macrophage; experiment: Antiinflammatory activity in C57BL/6 mouse primary peritoneal macrophages assessed as inhibition of LPS-induced IL-6 production at 10 uM preincubated for 30 mins followed by LPS stimulation and measured after 24 hrs by sandwich ELISA relative to control; type: functional; conditions: C57BL/6, Peritoneal macrophage; outline: as §1
[7] = Stability of compound in pH 7.4 phosphate buffer at 20 uM measured up to 25 mins by UV-VIS spectroscopy; type: physicochemical; conditions: pH 7.4, 25 min

SMILES | inhibition [1] | inhibition [2] | other results
O=C(Nc1ccccc1)c1cc(O)c(O)c(O)c1 | Active | Active | –
O=C(Nc1ccc2c(c1)CCC2)c1c(Cl)cccc1Cl | Active | Active | –
COc1ccc(/C=C/C(=O)Nc2ccc3c(c2)CCC3)cc1OC | Active | Active | –
O=C(/C=C/c1cccc(OC(F)(F)F)c1)Nc1ccc2c(c1)CCC2 | Active | Active | –
CN(C)c1cccc(C(=O)Nc2ccc3c(c2)CCC3)c1 | Active | Active | –
CC(=O)Nc1ccc(C(=O)Nc2ccc3c(c2)CCC3)cc1 | Active | Active | –
O=C(Nc1ccc2c(c1)CCC2)c1ccccc1C(F)(F)F | Active | Active | –
COc1ccc(OC)c(/C=C/C(=O)Nc2ccc3c(c2)CCC3)c1 | Active | Active | –
COc1ccc(/C=C/C(=O)Nc2ccc3c(c2)CCC3)cc1O | Active | Active | –
CN(C)c1ccccc1C(=O)Nc1ccc2c(c1)CCC2 | Active | Active | inhibition [3]: Dose-dependent effect; inhibition [4]: Dose-dependent effect; inhibition at 10 µM [5]: > 50%; inhibition at 10 µM [6]: > 50%; Stability [7]: Stable
O=C(Nc1ccc2c(c1)CCC2)c1ccc(Cl)c([N+](=O)[O-])c1 | Active | Active | –
COc1cc(CC(=O)Nc2ccc3c(c2)CCC3)cc(OC)c1 | Active | Active | –
CC(=O)N1CCc2cc(NC(=O)c3cc(O)c(O)c(O)c3)ccc21 | Active | Active | –
COc1ccc(NC(=O)c2cc(O)c(O)c(O)c2)cc1 | Active | Active | –
O=C(Nc1ccc(F)cc1)c1cc(O)c(O)c(O)c1 | Active | Active | –
O=C(Cc1cccc2ccccc12)Nc1ccc2c(c1)CCC2 | Active | Active | inhibition [3]: Dose-dependent effect; inhibition [4]: Dose-dependent effect; inhibition at 10 µM [5]: > 50%; inhibition at 10 µM [6]: > 50%; Stability [7]: Stable
O=C(Nc1ccc2c(c1)CCC2)c1cc2ccccc2[nH]1 | Active | Active | –
O=C(Nc1ccc2cc[nH]c2c1)c1cc(O)c(O)c(O)c1 | Active | Active | –
CN1CCN(Cc2ccc(NC(=O)c3cc(O)c(O)c(O)c3)cc2)CC1 | Active | Active | –

SMILES | inhibition [1] | inhibition [2] | other results
COc1ccccc1CNC(=O)c1cc(O)c(O)c(O)c1 | Active | Active | –
Cc1ncsc1C(=O)Nc1ccc2c(c1)CCC2 | Active | Active | –
COc1cc(NC(=O)c2cc(O)c(O)c(O)c2)cc(OC)c1 | Active | Active | –
Cc1ccc(C(=O)Nc2ccc3c(c2)CCC3)s1 | Active | Active | –
O=C(Nc1ccc2c(c1)CCC2)c1cccc(N2CCCC2)c1 | Active | Active | –
COc1cc(/C=C/C(=O)Nc2ccc3c(c2)CCC3)cc(OC)c1OC | Active | Active | –
CCOc1ccc(NC(=O)c2cc(O)c(O)c(O)c2)cc1 | Active | Active | –
O=C(Nc1ccc2c(c1)CCC2)c1cccc(N2CCOCC2)c1 | Active | Active | –
O=C(CCCc1c[nH]c2ccccc12)Nc1ccc2c(c1)CCC2 | Active | Active | –
CN1CCN(c2ccc(NC(=O)c3cc(O)c(O)c(O)c3)cc2)CC1 | Active | Active | –
CCN(CC)c1ccc(C(=O)Nc2ccc3c(c2)CCC3)cc1 | Active | Active | –
COc1cc(/C=C/C(=O)Nc2ccc3c(c2)CCC3)cc(OC)c1O | Active | Active | –
COc1ccc(CNC(=O)c2cc(O)c(O)c(O)c2)cc1OC | Active | Active | –
O=C(NCc1ccccc1)c1cc(O)c(O)c(O)c1 | Active | Active | –
O=C(Cc1ccc([N+](=O)[O-])cc1[N+](=O)[O-])Nc1ccc2c(c1)CCC2 | Active | Active | –
O=C(/C=C/c1ccccc1C(F)(F)F)Nc1ccc2c(c1)CCC2 | Active | Active | –
COc1ccc2cc(C(=O)Nc3ccc4c(c3)CCC4)[nH]c2c1 | Active | Active | inhibition [3]: Dose-dependent effect; inhibition [4]: Dose-dependent effect; inhibition at 10 µM [5]: > 50%; inhibition at 10 µM [6]: > 50%; Stability [7]: Stable
O=C(Nc1ccc2c(c1)CCC2)c1cc(Cl)nc(Cl)c1 | Active | Active | –
O=C(Nc1ccc(N2CCOCC2)cc1)c1cc(O)c(O)c(O)c1 | Active | Active | –
